Converted amounts (≈) assume the structure as drawn. The source made the active and inactive calls. No cut-off for these calls is given here.
Key:
Candida albicans [1] = experiment: Antifungal activity against Candida albicans IMRU 3669 at 5 mg/ml by agar disk diffusion assay; format: functional; details: for zone of inhibition at 5000 µg/mL: Candida albicans, IMRU 3669, read-out: DIZ
How it was run: (§1)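 Fungi maintained on Czapek's Dox agar; agar well diffusion with 1 cm wells and […] of each concentration (1, 2.5, 5 mg/mL) in DMF; inhibition zone diameter measured.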

Escherichia coli = experiment: Antibacterial activity against Escherichia coli NCTC 10416 at 5 mg/ml by agar disk diffusion assay; format: functional; details: read-out: DIZ
Bacillus subtilis [2] = experiment: Antibacterial activity against Bacillus subtilis NCTC 1040 at 5 mg/ml by agar disk diffusion assay; format: functional; details: read-out: DIZ
Staphylococcus aureus [3] = experiment: Antibacterial activity against Staphylococcus aureus NCTC 7447 at 5 mg/ml by agar disk diffusion assay; format: functional; details: read-out: DIZ
Salmonella typhi [4] = experiment: Antibacterial activity against Salmonella typhi NCIMB 9331 at 5 mg/ml by agar disk diffusion assay; format: functional, Salmonella enterica subsp. enterica serovar Typhi; details: Salmonella enterica, read-out: DIZ
Pseudomonas aeruginosa [5] = experiment: Antibacterial activity against Pseudomonas aeruginosa NCIB 9016 at 2.5 mg/ml by agar disk diffusion assay; format: functional; details: Pseudomonas aeruginosa, NCIB 9016; read-out: DIZ
Aspergillus niger [6] = experiment: Antifungal activity against Aspergillus niger Ferm-BAM C-21 at 5 mg/ml by agar disk diffusion assay; format: functional; details: read-out: DIZ; how it was run: as §1
Pseudomonas aeruginosa [7] = experiment: Antibacterial activity against Pseudomonas aeruginosa NCIB 9016 at 1 mg/ml by agar disk diffusion assay; format: functional; details: Pseudomonas aeruginosa, NCIB 9016; read-out: DIZ
Bacillus subtilis [8] = experiment: Antibacterial activity against Bacillus subtilis NCIB 3610 at 2.5 mg/ml by agar disk diffusion assay; format: functional; details: Bacillus subtilis, NCIB 3610; read-out: DIZ
Bacillus subtilis [9] = experiment: Antibacterial activity against Bacillus subtilis NCIB 3610 at 1 mg/ml by agar disk diffusion assay; format: functional; details: Bacillus subtilis, NCIB 3610; read-out: DIZ
Candida albicans [10] = experiment: Antifungal activity against Candida albicans IMRU 3669 at 2.5 mg/ml by agar disk diffusion assay; format: functional; details: read-out: DIZ; how it was run: as §1
Human alphaherpesvirus 1 = experiment: Antiviral activity against HSV1 infected african green monkey Vero cells at 10^-4 dilution of 5 mg/ml by plaque formation assay; format: functional
How it was run: (§2)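 Compound dilutions prepared from a 5 mg/mL DMSO stock, using the maximum non-toxic dilution for Vero cells over 3 days; 0.1 mL virus (10³) mixed with 0.1 mL compound for 1 h at room temperature; mixture inoculated onto washed Vero monolayers in 12-well plates and adsorbed at 37 °C; 2× MEM/agarose overlay applied; read-out % reduction in plaque count versus untreated virus control.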

Aspergillus niger [11] = experiment: Antifungal activity against Aspergillus niger IMI 31726 at 5 mg/ml by agar disk diffusion assay; format: functional; details: read-out: DIZ
Bacillus subtilis [12] = experiment: Antibacterial activity against Bacillus subtilis NCIB 3610 at 5 mg/ml by agar disk diffusion assay; format: functional; details: Bacillus subtilis, NCIB 3610; read-out: DIZ
Coxsackievirus B4 = experiment: Antiviral activity against Coxsackievirus B4 infected african green monkey Vero cells at 10^-4 dilution of 5 mg/ml by plaque formation assay; format: functional, organism-based; how it was run: as §2
Pseudomonas aeruginosa [13] = experiment: Antibacterial activity against Pseudomonas aeruginosa NCIB 9016 at 5 mg/ml by agar disk diffusion assay; format: functional; details: Pseudomonas aeruginosa, NCIB 9016; read-out: DIZ
Aspergillus niger [14] = experiment: Antifungal activity against Aspergillus niger Ferm-BAM C-21 at 2.5 mg/ml by agar disk diffusion assay; format: functional; details: read-out: DIZ; how it was run: as §1
Hepatovirus A = experiment: Antiviral activity against Hepatitis A virus infected african green monkey Vero cells at 10^-4 dilution of 5 mg/ml by plaque formation assay; format: functional; how it was run: as §2
HeLa = experiment: Cytotoxicity against human HeLa cells assessed as surviving fraction after 48 hrs by SRB assay; format: functional, cell-based
How it was run: (§3)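 Cells seeded at 10⁴ cells/well and left 24 h to attach, then exposed to […] in triplicate wells per dose. Incubation 48 h, 37 °C, 5% CO₂. Cells fixed and stained with sulforhodamine B, excess dye removed with acetic acid, bound dye taken up in Tris EDTA and read on an ELISA reader. Surviving fraction plotted against concentration.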

[15] = Antitumor activity against mouse EAC cells assessed as inhibition of cell viability at 100 ug/ml after 2 hrs by trypan blue exclusion assay; format: functional; details: Ehrlich
How it was run: (§4)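 EAC cells aspirated from ascitic fluid of inoculated mice and diluted in saline; 0.1 mL cell suspension, 0.8 mL RPMI 1640 and 0.1 mL compound (25, 50 or 100) incubated 2 h at 37 °C; non-viable cells counted by trypan blue exclusion; % non-viable = dead/total × 100.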

U-251 = experiment: Cytotoxicity against human U251 cells assessed as surviving fraction after 48 hrs by SRB assay; format: functional, cell-based; details: u-251; how it was run: as §3
HCT-116 = experiment: Cytotoxicity against human HCT116 cells assessed as surviving fraction after 48 hrs by SRB assay; format: functional, cell-based; details: hct-116; how it was run: as §3
[16] = Antitumor activity against mouse EAC cells assessed as inhibition of cell viability at 50 ug/ml after 2 hrs by trypan blue exclusion assay; format: functional; details: Ehrlich; how it was run: as §4
[17] = Antitumor activity against mouse EAC cells assessed as inhibition of cell viability at 25 ug/ml after 2 hrs by trypan blue exclusion assay; format: functional; details: Ehrlich; how it was run: as §4
MCF7 = experiment: Cytotoxicity against human MCF7 cells assessed as surviving fraction after 48 hrs by SRB assay; format: functional, cell-based; how it was run: as §3
HepG2 = experiment: Cytotoxicity against human HepG2 cells assessed as surviving fraction after 48 hrs by SRB assay; format: functional, cell-based; how it was run: as §3
Staphylococcus aureus [18] = experiment: Antimicrobial activity against Staphylococcus aureus NCTC 7447 by macrotube dilution assay; format: functional
Candida albicans [19] = experiment: Antifungal activity against Candida albicans IMRU 3669 at 1 mg/ml by agar disk diffusion assay; format: functional; details: read-out: DIZ; how it was run: as §1
Salmonella typhi [20] = experiment: Antimicrobial activity against Salmonella typhi NCIMB 9331 by macrotube dilution assay; format: functional, Salmonella enterica subsp. enterica serovar Typhi; details: Salmonella enterica
Candida albicans [21] = experiment: Antifungal activity against Candida albicans IMRU 3669 by macrotube dilution assay; format: functional
How it was run: (§5)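 Macrotube twofold dilution per NCCLS/CLSI guidelines for fungi; 2 mg compound in 2.0 mL DMF, serially diluted across 14 tubes of Czapek's Dox medium, with a control tube; inoculum added to halve the concentration; 30 °C for 72 h; MIC is the lowest concentration without visible growth.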

Bacillus subtilis [22] = experiment: Antimicrobial activity against Bacillus subtilis NCTC 1040 by macrotube dilution assay; format: functional
Aspergillus niger [23] = experiment: Antifungal activity against Aspergillus niger Ferm-BAM C-21 by macrotube dilution assay; format: functional; how it was run: as §5
Klebsiella pneumoniae = experiment: Antimicrobial activity against Klebsiella pneumoniae NCIMB 9111 by macrotube dilution assay; format: functional
[24] = Homo sapiens, HepG2, 48 h, read-out: IC50

Structure (SMILES)	zone of inhibition at 5000 µg/mL (Candida albicans [1]) [mm]	zone of inhibition at 2500 µg/mL (Pseudomonas aeruginosa [5]) [mm]	zone of inhibition at 5000 µg/mL (Aspergillus niger [6]) [mm]	zone of inhibition at 1000 µg/mL (Pseudomonas aeruginosa [7]) [mm]	zone of inhibition at 2500 µg/mL (Bacillus subtilis [8]) [mm]	zone of inhibition at 1000 µg/mL (Bacillus subtilis [9]) [mm]	zone of inhibition at 2500 µg/mL (Candida albicans [10]) [mm]	zone of inhibition at 5000 µg/mL (Bacillus subtilis [12]) [mm]	zone of inhibition at 5000 µg/mL (Pseudomonas aeruginosa [13]) [mm]	inhibition at 100 µg/mL [15] [%]	inhibition at 50 µg/mL [16] [%]	inhibition at 25 µg/mL [17] [%]	other results
N=C1C(=S)N(c2ccc(Br)cc2)C(=O)N1c1cc(Cl)c(Cl)cc1Cl	14												zone of inhibition at 5000 µg/mL (Escherichia coli): 16 mm; zone of inhibition at 5000 µg/mL (Bacillus subtilis [2]): 16 mm; zone of inhibition at 5000 µg/mL (Staphylococcus aureus [3]): 16.5 mm; zone of inhibition at 5000 µg/mL (Salmonella typhi [4]): 18 mm
N=C1C(=S)N(c2ccc(Cl)c(Cl)c2)C(=O)N1c1ccc(Cl)cc1	17	16	17	15	13	13	13	14	18				diameter of the inhibition zone (DIZ) (Candida albicans [1]): 14 mm; zone of inhibition at 5000 µg/mL (Escherichia coli): 19 mm; zone of inhibition at 5000 µg/mL (Bacillus subtilis [2]): 16 mm; zone of inhibition at 5000 µg/mL (Staphylococcus aureus [3]): 16 mm; Activity (Human alphaherpesvirus 1): inactive; zone of inhibition at 5000 µg/mL (Aspergillus niger [11]): 21 mm; Activity (Coxsackievirus B4): inactive; zone of inhibition at 2500 µg/mL (Aspergillus niger [14]): 15 mm; zone of inhibition at 5000 µg/mL (Salmonella typhi [4]): 17 mm; Activity (Hepatovirus A): inactive
Cc1ccc(-n2c(=O)n(-c3ccc(Cl)cc3)c3nc4cc(C)ccc4nc32)cc1										90	60	35	IC50 (HeLa; Homo sapiens, HeLa, 48 h, read-out: IC50): 8.32 µg/mL (≈ 20.8 µM); IC50 (U-251): Not Active; IC50 (HCT-116): Not Active; IC50 (MCF7; mcf7): Not Active; IC50 (HepG2; [24]): 4.43 µg/mL (≈ 11.1 µM)
N=C1C(=S)N(c2ccc(Cl)cc2)C(=O)N1c1cccc2ccccc12	14	16	12	15	18	17	12	19	18				
NNc1nnc2c(n1)n(-c1ccc(Cl)cc1)c(=O)n2-c1ccc(Cl)cc1										100	100	95	IC50 (HeLa; hela): Not Active; IC50 (HCT-116): Not Active; IC50 (MCF7; mcf7): Not Active; IC50 (HepG2; [24]): 1.54 µg/mL (≈ 3.97 µM)
O=C1N(c2ccc(Cl)cc2)CC(=S)N1c1ccc(Cl)c(Cl)c1	32	32		29	20	19		20	37				MIC (Staphylococcus aureus [18]): 15.6 µg/mL (≈ 42 µM); zone of inhibition at 1000 µg/mL (Candida albicans [19]): 25 mm; MIC (Salmonella typhi [20]): 0.49 µg/mL (≈ 1.32 µM); MIC (Candida albicans [21]): 0.97 µg/mL (≈ 2.61 µM); MIC (Bacillus subtilis [22]): 1.95 µg/mL (≈ 5.25 µM); MIC (Aspergillus niger [23]): 31.3 µg/mL (≈ 84.2 µM); MIC (Klebsiella pneumoniae): 3.9 µg/mL (≈ 10.5 µM)
O=C1N(c2ccc(Cl)cc2)CC(=S)N1c1ccc(Cl)cc1										100	100	90	IC50 (HeLa; hela): Not Active; IC50 (MCF7; Homo sapiens, MCF7, 48 h, read-out: IC50): 9.36 µg/mL (≈ 27.8 µM); IC50 (HepG2; hepg2): Not Active
CC1OC(=N)C(=S)N1c1ccc(Cl)c(Cl)c1 (centres undefined)	39	29	20	15	27	20	33	33	41				zone of inhibition at 1000 µg/mL (Candida albicans [19]): 21 mm; zone of inhibition at 2500 µg/mL (Aspergillus niger [14]): 11 mm

— ChEMBL document CHEMBL1155362, “Synthesis, characterization and derivatization of some novel types of mono- and bis-imidazolidineiminothiones and imidazolidineiminodithiones with antitumor, antiviral, antibacterial and antifungal activities--part I” (Eur J Med Chem, 2009)
